Screening results deposited in PubChem BioAssay by several laboratories.
The full list was thinned out, with hits kept by preference.
Redox H2O2 prof: compounds producing H2O2 with reducing agent – biochemical, NIH compound library profiling, artefact control for MLSCN library redox annotation, primary screen; actives 0.03% (n = 200,000); activation, % at 10 µM; AID 878; DTT-dependent redox cycling H2O2, phenol red/HRP absorbance; 100% = 100 µM peroxide control, 0% = buffer;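 active = activation of at least 50% relative to the plate's high and low controls in the primary single-dose screen; inactive = activation below 50%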;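 also: compound incubated with DTT at 0.8 mM final as the reducing agent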
Diaphorase inh: counter-screen for diaphorase-based assays: diaphorase inhibitors and chemical oxidizers | actives 0.69% (n = 190,000) | AID 1217 | diaphorase resazurin-to-resorufin fluorescence, NADH, 16 min; bacterial (C. kluyveri) enzyme, not human | inhibition, % at 20 µM;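 active = primary screen inhibition at 20 µM above a set limit, cut at about 50% in these data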;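 also: plate controls were DMSO with full reaction for no effect and wells lacking NADH for full effect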
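System: Diaphorase enzyme from Clostridium kluyveri | Amount: Enzyme working solution with 0.14 U/mL diaphorase | Benchmarks: No-NADH positive control and DMSO neutral control | Signal: Fluorescence of resorufin formed from resazurin, Ex 544/Em 590 nm | Schedule: 16-min room-temperature incubation before reading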
G6PDH CS: L. mesenteroides G6PDH inhibition counter-screen | Purified L. mesenteroides G6PDH, diaphorase/resazurin coupled fluorescence, 45 min | inhibition, % at 5 µM | actives 0.12% (n = 200,000) | AID 1020
L major viab: inhibitors of Leishmania major promastigote growth. Leishmania major promastigotes, resazurin fluorescence viability. inhibition, % at 10 µM. actives 9% (n = 200,000);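 also: promastigotes grown with compound for 44 hours at 28 °C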
PfG6PD inh: PfG6PD (Plasmodium falciparum) enzyme inhibition | PfGluPho enzyme, NADPH resazurin-diaphorase fluorescence | inhibition, % at 20 µM | actives 0.78% (n = 350,000);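 active = inhibition reaching at least a set limit at 20 µM in the primary screen, cut at about 59% in these data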;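 also: 0% = DMSO wells with substrate and 100% = DMSO wells lacking glucose-6-phosphate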
Diaph act CS: diaphorase activation or chemical reduction counter-screen | Diaphorase/resazurin coupled assay, resorufin fluorescence, 16 min; stronger effect = higher value; 1 = vehicle wells, 0 = NADH-free wells | activation factor at 20 µM | actives 0.005% (n = 190,000) | AID 1229;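 active = diaphorase activity raised at least twofold by the compound at 20 µM; inactive = activation factor below 2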
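Material: bacterial diaphorase enzyme (C. kluyveri); amount: enzyme 0.07 U/mL final; reagent: NADH substrate 0.114 mM plus resazurin dye 0.1 mM, final; doses: single compound dose of 20 µM, 1% DMSO final; timing: 16 min enzyme reaction, ambient temperature; measured by: fluorescence of resorufin, 544 nm excitation, 590 nm emission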
Numbers without * were called inactive; / = not tested or not shown. Rule as the data show it, unless noted: active = inhibition above about 50%; inactive = the rest.

SMILES	Redox H2O2 prof	Diaphorase inh	G6PDH CS	L major viab	PfG6PD inh	Diaph act CS
Cc1oc2ccc(O)c(CN3CCOCC3)c2c1C(=O)c1ccc(Cl)cc1	0.1	20.7	10.3	52.1*	8.8	0.8
CC(=O)N=c1c(C#N)cc2c(=O)n3ccccc3nc2n1CCCOC(C)C	/	/	/	/	43.6	/
COc1ccc(-n2nc(C(=O)NCC(=O)NCCCN3CC(C)CC(C)C3)c3ccccc3c2=O)cc1Cl (stereo not given)	/	/	/	/	4.2	/
O=C(COc1ccc(F)cc1F)N1CCCCCCC1	/	/	/	/	6.2	/
C=CCn1c(SCC#N)nc2c(c1=O)C(C)(C)Cc1ccccc1-2	-1.9	17.8	19.9	96.4*	-13.5	0.8
COc1cc(CNCCN2CCOCC2)ccc1OCc1ccc(Cl)cc1	0.1	4.1	-3.5	94.3*	-3.4	1
COc1ccc(C2C(C(=O)N3CCN(C)CC3)c3cc(OC)c(OC)cc3C(=O)N2C)cc1 (stereo not given)	-1.0	-1.7	8.1	0.0	-0.9	1
Cc1ccc(NC(=S)NC2CC3CCC(C2)N3Cc2ccco2)cc1C (stereo not given)	-4.0	8.9	6.0	99.5*	-4.1	0.9
Cc1cc(Cl)ccc1OCC(=O)N1CCCCC1	0.3	11.2	9.0	-3.7	-12.0	0.9
C/C(CC(=O)N1CCN(C=O)CC1)=N\NC(=O)c1ccc([N+](=O)[O-])cc1	-0.8	/	2.6	-12.7	-9.4	/
O=C1NC(C2CC3C=CC2C3)Nc2ccccc21 (stereo not given)	/	/	/	/	-0.9	/
Cc1ccccc1/C=C/C(=O)c1ccc([N+](=O)[O-])o1	/	/	/	/	80.2*	/
CCCN1C/C(=C/c2ccc3c(c2)OCO3)C(=O)/C(=C/c2ccc3c(c2)OCO3)C1	1.9	11.1	-20.9	100.3*	0.3	0.9
Nc1scc2c(C(=O)N/N=C/c3ccc(Cl)cc3)nn(-c3ccccc3)c(=O)c12	-3.8	75.2*	20.4	42.2	56.0	0.2
Cc1ccc(C2CC(c3ccccc3)=NN2c2ccccc2)o1 (stereo not given)	1.0	9.6	4.8	99.8*	27.0	0.9
COc1cccc(C#CC2=CC(=O)CC(C)(C)C2)c1	/	/	/	/	4.3	/
N/C(=N\OC(=O)CCC1CCCC1)c1cccc([N+](=O)[O-])c1	0.4	11.2	-14.7	3.4	2.9	0.9
O=C(CSc1nnc(-c2ccc(O)cc2)n1Cc1ccco1)c1ccccc1	0.3	-1.2	3.2	54.0*	-16.8	1
Cc1cccc(-c2nc3ccccc3c(=O)n2NC(=O)/C=C/c2ccc([N+](=O)[O-])cc2)c1	0.0	27.1	20.8	52.4*	-16.2	0.7
COc1cc(C)ccc1N(CCCN1C(=O)c2cccc3cccc(c23)C1=O)C(=O)c1cccs1	0.9	72.0*	-22.7	29.3	26.9	0.3
Cc1nn2c(nc(N3CCOCC3)c3ccccc32)c1C=C(C#N)C#N	-0.3	9.1	-45.4	-0.2	-23.5	0.9
Cc1cc2c3c(c1)C1(C(=O)N3C(C)(C)CC2C)C(C#N)=C(N)Oc2cc(O)ccc21 (stereo not given)	-0.5	32.6	-11.6	100.1*	-2.5	0.7
O=C1CC(=C2c3ccccc3-c3ccccc32)C(=O)N1CCCCN1CCN(c2ccccc2)CC1	-0.4	-2.8	-0.3	99.4*	7.6	1
Cc1cccc(OCCCCCn2ccnc2)c1	2.4	6.9	2.0	99.7*	-9.2	0.9
Cc1[nH]n(-c2ccc(Cl)cc2)c(=O)c1C(=O)c1ccccc1	0.1	8.5	7.7	-8.8	5.6	0.9
SMILES	Redox H2O2 prof	Diaphorase inh	G6PDH CS	L major viab	PfG6PD inh	Diaph act CS
COc1ccc(NC(=O)N2CCCC(c3nc(-c4ccc(C(C)C)cc4)no3)C2)cc1 (stereo not given)	2.1	27.4	-7.0	11.5	13.5	0.7
Cc1ccc(S(=O)(=O)Nc2ccccc2CNc2ccc(Br)cn2)cc1	-0.4	27.6	4.2	9.2	9.8	0.7
S=C(Nc1ccccc1)Nc1nc2ccccc2n1CCOc1ccccc1	-0.1	9.4	0.4	51.2*	3.2	0.9
CCN(CC)CCNC(=O)c1ccc(NC(=O)Nc2cccc3ccccc23)cc1	/	/	/	/	3.0	/
COc1ccccc1NC(=O)C1=C(C)Nc2nc(-c3cccnc3)nn2C1c1ccccn1 (stereo not given)	/	/	/	/	-20.6	/
Cc1cc(C(=O)CCC(=O)N(C)CC(=O)Nc2ccccc2Br)c(C)s1	/	/	/	/	10.0	/
Cc1nnc(Cc2ccco2)c2n[nH]c(C)c12	/	/	/	/	5.0	/
CCOC(=O)c1c(N)n(-c2ccc(N)cc2)c2nc3ccccc3nc12	0.7	12.1	2.0	1.0	6.7	0.9
O=C(N/N=C/c1cccnc1)c1cccc(Br)c1	/	/	/	/	-19.4	/
Cc1cccc(-n2ccnc2SCC(=O)N2CCCc3ccccc32)c1C	-0.5	10.1	10.6	59.6*	5.1	0.9
Cc1sc2nc(-c3ccccc3)[nH]c(=O)c2c1-c1ccccc1	-0.5	9.4	0.0	-0.8	/	0.9
CC/C(=C\c1oc2cc3ccccc3cc2[n+]1CC)Nc1ccccc1	-0.3	5.8	4.1	100.3*	31.8	0.9
O=C(NCc1cccc(Cl)c1)c1ccc(S(=O)(=O)Nc2cccc(C(F)(F)F)c2)cc1	0.3	29.1	0.8	64.4*	-13.8	0.7
COc1cccc2sc3cc(NCCCN4CCOCC4)ccc3c(=O)c12	/	/	/	/	15.0	/
C(=C\c1ccccc1)/CSc1nnc(-c2cnccn2)n1Cc1ccco1	2.0	16.8	0.3	99.6*	20.8	0.8
Cc1nc(CCNC(=O)C2CCC(=O)N(Cc3cccc(F)c3)C2)sc1C (stereo not given)	/	/	/	/	10.3	/
Cc1ccc(NC(=S)NC2CCCC2)cc1C	0.4	11.3	2.9	24.5	9.2	0.9
C=CCn1c(SCc2cccc3ccccc23)nnc1-c1cccnc1	-4.3	17.6	0.5	50.4*	19.6	0.8
CC(C)C(=O)Nc1cccc(NC(=S)NC(=O)c2ccccc2Cl)c1	3.0	2.8	11.8	1.9	-11.5	1
O=C(NC(=S)NNC(=O)c1cnccn1)c1ccc(F)cc1	0.3	64.4*	-4.3	100.4*	24.9	0.4
O=c1cc(N2CCOCC2)cnn1-c1ccccc1	-0.3	0.1	-2.0	-10.4	3.4	1
O=Cc1ccccc1OCCOc1ccc([N+](=O)[O-])cc1	0.2	30.0	14.2	52.0*	4.2	0.7
Cc1cc(O)ccc1N1C(=O)c2cccc3cc([N+](=O)[O-])cc(c23)C1=O	-0.7	18.5	5.1	87.8*	4.6	0.8
C/C(=N/NC(=O)c1cc2ccccc2cc1O)C1C(=O)c2ccccc2C1=O	0.4	29.4	3.9	81.2*	4.9	0.7
